Consider three compounds from ChEMBL document CHEMBL1124627, “Long-acting dihydropyridine calcium antagonists. 3. Synthesis and structure-activity relationships for a series of 2-[(heterocyclylmethoxy)methyl] derivatives” (J Med Chem, 1989).

Data set [1] is filed under the species Cavia porcellus. Description: Negative logarithm of the molar concentration required to depress contraction in the Langendorff-perfused guinea pig heart by 25%. The data set is classed as functional.
The species entered for data set [2] is Rattus norvegicus. Description: Negative logarithm of molar concentration required to block calcium-induced contraction of potassium depolarized rat aorta by 50%. The data set is classed as functional.
The target of data set [3] is Voltage-dependent L-type calcium channel subunit alpha-1C (Rattus norvegicus, UniProt P22002). As to the kind of experiment: Selectivity for vascular (Ca pIC50) over cardiac (negative inotropy IC25) calcium channels. Format: functional.
Chain of Voltage-dependent L-type calcium channel subunit alpha-1C (P22002 whole entry): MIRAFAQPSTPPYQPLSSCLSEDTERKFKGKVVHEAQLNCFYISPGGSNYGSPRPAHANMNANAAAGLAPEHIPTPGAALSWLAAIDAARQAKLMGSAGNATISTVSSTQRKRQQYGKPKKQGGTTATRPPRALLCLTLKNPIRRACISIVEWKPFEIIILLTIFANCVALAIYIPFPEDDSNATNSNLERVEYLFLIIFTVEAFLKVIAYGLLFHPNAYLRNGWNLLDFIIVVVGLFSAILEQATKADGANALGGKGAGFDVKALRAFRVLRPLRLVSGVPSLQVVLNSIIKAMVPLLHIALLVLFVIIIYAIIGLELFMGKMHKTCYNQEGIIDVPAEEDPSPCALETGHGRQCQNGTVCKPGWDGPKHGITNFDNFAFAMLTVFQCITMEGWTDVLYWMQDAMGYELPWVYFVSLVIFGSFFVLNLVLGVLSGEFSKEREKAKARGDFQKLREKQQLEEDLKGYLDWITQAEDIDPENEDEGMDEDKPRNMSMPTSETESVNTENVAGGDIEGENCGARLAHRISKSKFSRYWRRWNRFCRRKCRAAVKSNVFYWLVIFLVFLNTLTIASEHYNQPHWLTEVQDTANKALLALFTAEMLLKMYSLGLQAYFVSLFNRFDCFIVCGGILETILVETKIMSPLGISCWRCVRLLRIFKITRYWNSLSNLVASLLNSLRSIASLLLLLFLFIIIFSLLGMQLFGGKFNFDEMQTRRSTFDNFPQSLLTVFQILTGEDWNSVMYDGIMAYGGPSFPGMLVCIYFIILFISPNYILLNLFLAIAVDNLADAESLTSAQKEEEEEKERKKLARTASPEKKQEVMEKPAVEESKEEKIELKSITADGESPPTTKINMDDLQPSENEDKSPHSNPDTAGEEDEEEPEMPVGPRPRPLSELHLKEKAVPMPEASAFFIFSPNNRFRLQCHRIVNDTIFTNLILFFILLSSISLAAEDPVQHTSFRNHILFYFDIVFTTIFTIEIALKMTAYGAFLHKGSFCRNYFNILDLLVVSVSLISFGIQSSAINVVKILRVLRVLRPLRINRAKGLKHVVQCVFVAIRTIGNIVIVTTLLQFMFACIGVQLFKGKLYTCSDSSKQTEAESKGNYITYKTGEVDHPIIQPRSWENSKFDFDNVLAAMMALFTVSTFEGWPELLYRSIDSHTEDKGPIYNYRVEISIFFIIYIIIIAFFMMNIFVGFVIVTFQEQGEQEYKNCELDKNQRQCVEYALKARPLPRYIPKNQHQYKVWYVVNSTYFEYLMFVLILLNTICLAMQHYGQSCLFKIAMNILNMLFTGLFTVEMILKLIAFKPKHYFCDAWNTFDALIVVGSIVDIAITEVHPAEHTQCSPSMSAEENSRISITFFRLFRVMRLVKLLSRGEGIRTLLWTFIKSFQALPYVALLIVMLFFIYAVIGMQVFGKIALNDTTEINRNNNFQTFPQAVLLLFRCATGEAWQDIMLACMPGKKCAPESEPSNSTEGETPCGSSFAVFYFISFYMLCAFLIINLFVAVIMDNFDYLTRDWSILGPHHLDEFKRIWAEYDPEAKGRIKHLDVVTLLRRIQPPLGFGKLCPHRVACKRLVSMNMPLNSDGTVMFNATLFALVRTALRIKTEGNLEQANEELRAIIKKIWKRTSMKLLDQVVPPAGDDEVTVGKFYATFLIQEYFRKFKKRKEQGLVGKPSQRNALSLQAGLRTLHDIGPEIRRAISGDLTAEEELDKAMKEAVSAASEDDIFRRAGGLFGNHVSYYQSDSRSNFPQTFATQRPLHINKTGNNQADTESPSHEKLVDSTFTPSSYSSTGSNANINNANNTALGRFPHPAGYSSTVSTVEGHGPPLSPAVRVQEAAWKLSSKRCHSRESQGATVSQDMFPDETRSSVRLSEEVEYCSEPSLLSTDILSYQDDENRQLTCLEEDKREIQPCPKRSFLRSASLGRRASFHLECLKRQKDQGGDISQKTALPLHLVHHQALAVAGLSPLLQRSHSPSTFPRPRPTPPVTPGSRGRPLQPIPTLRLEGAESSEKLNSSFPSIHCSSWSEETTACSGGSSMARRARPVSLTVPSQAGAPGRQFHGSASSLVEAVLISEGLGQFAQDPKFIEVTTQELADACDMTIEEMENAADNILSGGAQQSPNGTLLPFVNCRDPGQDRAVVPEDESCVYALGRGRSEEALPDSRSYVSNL
Data set [4] relates to Canis familiaris. Description: Coronary vasodilator activity in dogs, after administration of a dose of 150 micorg/kg intravenously. The data set is classed as functional, Canis lupus familiaris. A digest of the protocol: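 Anesthetized beagle dogs fitted with catheters for blood pressure, left ventricular pressure and intravenous dosing. Coronary blood flow was measured by hydrogen clearance with platinum electrodes in the coronary sinus and femoral artery, and cardiac output by thermodilution. Coronary vascular resistance was derived from these measurements. A single intravenous dose was given, and the CVR fall was followed over time to assess duration of action.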

A word on the IC50: it is the midpoint of a concentration-inhibition curve. In data set [1], `CCO/C(O)=C1\C(COCc2cc(=O)n(CCO)c(N)n2)=NC(C)=C(C(=O)OC)C1c1cccc(Cl)c1Cl` (centres undefined) gave a pIC25 of 7. The concentration for half-maximal inhibition (IC50) in data set [2] was 3.16 nM. Moreover, the Selectivity index in data set [3] was 32.
For `CCO/C(O)=C1\C(COCc2cc(O)nc(CN3CCOCC3)n2)=NC(C)=C(C(=O)OC)C1c1cccc(Cl)c1Cl` (centres undefined), in that order: 6.9, 3.98 nM and 32.
`COC(=O)C1=C(C)NC(C)=C(C(=O)OC)C1c1ccccc1[N+](=O)[O-]` [NIFEDIPINE]: in data set [4], the Decrease stood at 77%. Further, the pIC25 in data set [1] is 7.5. For the same compound, the Selectivity index in data set [3] is 8.
